Each structure is given as a SMILES string. pIC50: −log10 of the molar value. Activity calls are given as the source filed them. The rule behind the calls is not given here.

The subject of one experiment is SK-BR-3. The experiment in a line: Antiproliferative activity against human SKBR3 cells after 48 hrs by MTT assay. Particulars: SK-BR-3, 48 h. In kind it is functional, cell-based. The method, boiled down: (§1)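 Cells seeded at 10,000 per well; compound or vehicle (0.1% DMSO final) added 24 h after plating and left 48 h. MTT added at 0.5 mg/mL final for 3 h at 37 °C, formazan dissolved in SDS–HCl (20% SDS, 0.02 M HCl), absorbance at 570 nm. IC50 by non-linear regression; mean SD, n = 3.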
For orientation: Formazan colour is commonly taken as a measure of viable cells.

The test system of a further experiment is MCF7. The experiment in a line: Antiproliferative activity against human MCF7 cells after 48 hrs by MTT assay. In kind it is functional, cell-based. Particulars: MCF7, 48 h. In a few lines:
as §1

Experiment [1] has as its target T1, DNA topoisomerase 1 (Homo sapiens) (UniProt P11387).
T1 sequence (whole entry): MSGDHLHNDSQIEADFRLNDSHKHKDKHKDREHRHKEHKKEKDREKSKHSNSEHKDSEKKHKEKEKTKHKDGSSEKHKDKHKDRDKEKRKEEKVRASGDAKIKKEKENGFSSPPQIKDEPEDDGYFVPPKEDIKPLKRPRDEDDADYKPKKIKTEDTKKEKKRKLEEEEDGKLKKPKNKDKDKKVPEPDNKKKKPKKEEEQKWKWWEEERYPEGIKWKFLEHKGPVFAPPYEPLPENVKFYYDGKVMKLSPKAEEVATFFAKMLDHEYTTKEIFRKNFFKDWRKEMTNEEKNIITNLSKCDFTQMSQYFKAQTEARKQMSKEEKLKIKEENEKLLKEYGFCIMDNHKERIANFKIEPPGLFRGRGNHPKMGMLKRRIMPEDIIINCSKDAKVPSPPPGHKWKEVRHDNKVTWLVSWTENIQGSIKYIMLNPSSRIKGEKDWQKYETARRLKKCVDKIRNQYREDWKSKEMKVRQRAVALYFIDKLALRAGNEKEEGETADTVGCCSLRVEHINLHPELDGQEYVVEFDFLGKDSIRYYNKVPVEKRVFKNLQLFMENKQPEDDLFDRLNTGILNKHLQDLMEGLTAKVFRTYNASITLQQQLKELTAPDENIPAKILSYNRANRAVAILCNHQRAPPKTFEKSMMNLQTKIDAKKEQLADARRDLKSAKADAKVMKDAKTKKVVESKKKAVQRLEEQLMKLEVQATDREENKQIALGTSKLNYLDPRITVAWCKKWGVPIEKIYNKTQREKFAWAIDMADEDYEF
The experiment in a line: Inhibition of DNA topoisomerase 1 (unknown origin)-mediated relaxation of supercoiled pBSKS plasmid DNA assessed as formation of nicked form of DNA at 1 00 uM after 30 mins by agarose gel electrophoresis in presence of ethidium bromide.

For experiment [2], the target named is DNA topoisomerase 2-alpha (Homo sapiens) (UniProt P11388). The experiment in a line: Inhibition of human DNA topoisomerase 2alpha-mediated DNA cleavage assessed as decrease in relaxation of supercoiled pRYG plasmid at 100 uM after 30 mins by agarose gel electrophoresis. The method, boiled down:
(§2)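 Human Topo IIα, 1–2 units, with 250 ng supercoiled pRYG and 1 mM ATP in 5 mM Tris-HCl pH 7.5, 12.5 mM NaCl, 1 mM MgCl2, 0.5 mM DTT, 10 µg/mL albumin. Compound added in DMSO, 1% final. Incubated 37 °C for 30 min, stopped with SDS/EDTA, proteinase K digestion. 1% agarose in TBE without ethidium bromide, stained afterwards. Inhibition scored at 100, 60 and 30 µM.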

Experiment [3] concerns Saccharomyces cerevisiae. The experiment in a line: Growth inhibition of isogenic rad52-deficient Saccharomyces cerevisiae FM588 at 1 to 100 uM after 24 hrs by spectrophotometry. In kind it is functional, organism-based.
For a further experiment, the system named is HEL. The experiment in a line: Antiproliferative activity against human HEL cells after 48 hrs by MTT assay. In kind it is functional, cell-based. The method, boiled down: as §1
For experiment [4], the target named is DNA topoisomerase 2-alpha (Homo sapiens) (UniProt P11388). The experiment in a line: Inhibition of human DNA topoisomerase 2alpha-mediated relaxation of supercoiled pRYG plasmid DNA assessed as formation of linearized DNA at 100 uM after 30 mins by agarose gel electrophoresis relative to vehicle-treated control in presence of ethidium bromide. In a few lines:
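Cleavage-complex assay set up as the Topo IIα relaxation reaction, but with 10 units of hTopoIIα added 1–3 min before 100 µM compound in 1% DMSO. Etoposide as positive control. Electrophoresis in TAE containing 0.5 µg/mL ethidium bromide to resolve the linearized intermediate.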

Experiment [5] concerns Saccharomyces cerevisiae. The experiment in a line: Growth inhibition of Saccharomyces cerevisiae FM588 expressing wild type rad52 gene at 1 to 100 uM after 24 hrs by spectrophotometry. The format is functional, organism-based.
Experiment [6] concerns Saccharomyces cerevisiae. The experiment in a line: Cell cycle arrest in Saccharomyces cerevisiae W3749-14C harboring RAD52-YFP assessed as accumulation at G2 Phase at 100 uM after 3 hrs. The format is functional, organism-based. The method, boiled down: (§3)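 RAD52-YFP yeast (W3749-14C) growing asynchronously treated 3 h at 25 °C with 100 µM compound in 1% DMSO; DMSO and phleomycin 25 µg/mL as controls. Cells micrographed. Mononucleated budded cells with bud over two-thirds mother size scored as G2-arrested. Foci per cell = total YFP foci / total cells.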

The target of experiment [7] is DNA topoisomerase 2-alpha (Homo sapiens) (UniProt P11388). The experiment in a line: Inhibition of human DNA topoisomerase 2alpha-mediated DNA cleavage assessed as decrease in relaxation of supercoiled pRYG plasmid at 30 uM after 30 mins by agarose gel electrophoresis. The method, boiled down: as §2
Experiment [8] has as its system Saccharomyces cerevisiae. The experiment in a line: Induction of DNA repair in Saccharomyces cerevisiae W3749-14C harboring Rad52-YFP assessed as increase in Rad52 foci formation at 100 uM after 3 hrs. In kind it is functional, organism-based. In a few lines:
as §3

Experiment [9] concerns the target DNA topoisomerase 2-alpha (Homo sapiens) (UniProt P11388). The experiment in a line: Inhibition of human DNA topoisomerase 2alpha-mediated DNA cleavage assessed as decrease in relaxation of supercoiled pRYG plasmid at 60 uM after 30 mins by agarose gel electrophoresis. In a few lines: as §2
In experiment [10] the target is T1, DNA topoisomerase 1 (Homo sapiens). The experiment in a line: Inhibition of DNA topoisomerase 1 (unknown origin)-mediated DNA cleavage assessed as decrease in relaxation of supercoiled pBSKS plasmid at 1 00 uM after 30 mins by agarose gel electrophoresis.
Experiment [11] addresses T2, Type II restriction enzyme XhoI (Xanthomonas vasicola) (UniProt Q9KVZ7).
T2 sequence (whole entry): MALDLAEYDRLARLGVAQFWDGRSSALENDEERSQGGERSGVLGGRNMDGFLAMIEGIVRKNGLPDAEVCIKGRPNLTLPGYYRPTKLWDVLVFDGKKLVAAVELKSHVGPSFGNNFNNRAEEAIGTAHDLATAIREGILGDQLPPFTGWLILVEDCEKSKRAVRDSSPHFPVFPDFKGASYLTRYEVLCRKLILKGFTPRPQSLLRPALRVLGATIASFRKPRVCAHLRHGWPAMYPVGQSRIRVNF
The experiment in a line: Inhibition of Xanthomonas vasicola Xho1 assessed as inhibition of endonucleolytic cleavage of pBSKS plasmid DNA at 100 uM by agarose gel electrophoresis. In a few lines:
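XhoI digestion of pBSKS plasmid, which carries a single XhoI site, run like the Topo I reaction with compounds at 100 µM in 1% DMSO. Actinomycin D as intercalator control. Agarose gel separates supercoiled, nicked intermediate and linear product.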

Sequence of DNA topoisomerase 2-alpha (Homo sapiens) (P11388 whole entry): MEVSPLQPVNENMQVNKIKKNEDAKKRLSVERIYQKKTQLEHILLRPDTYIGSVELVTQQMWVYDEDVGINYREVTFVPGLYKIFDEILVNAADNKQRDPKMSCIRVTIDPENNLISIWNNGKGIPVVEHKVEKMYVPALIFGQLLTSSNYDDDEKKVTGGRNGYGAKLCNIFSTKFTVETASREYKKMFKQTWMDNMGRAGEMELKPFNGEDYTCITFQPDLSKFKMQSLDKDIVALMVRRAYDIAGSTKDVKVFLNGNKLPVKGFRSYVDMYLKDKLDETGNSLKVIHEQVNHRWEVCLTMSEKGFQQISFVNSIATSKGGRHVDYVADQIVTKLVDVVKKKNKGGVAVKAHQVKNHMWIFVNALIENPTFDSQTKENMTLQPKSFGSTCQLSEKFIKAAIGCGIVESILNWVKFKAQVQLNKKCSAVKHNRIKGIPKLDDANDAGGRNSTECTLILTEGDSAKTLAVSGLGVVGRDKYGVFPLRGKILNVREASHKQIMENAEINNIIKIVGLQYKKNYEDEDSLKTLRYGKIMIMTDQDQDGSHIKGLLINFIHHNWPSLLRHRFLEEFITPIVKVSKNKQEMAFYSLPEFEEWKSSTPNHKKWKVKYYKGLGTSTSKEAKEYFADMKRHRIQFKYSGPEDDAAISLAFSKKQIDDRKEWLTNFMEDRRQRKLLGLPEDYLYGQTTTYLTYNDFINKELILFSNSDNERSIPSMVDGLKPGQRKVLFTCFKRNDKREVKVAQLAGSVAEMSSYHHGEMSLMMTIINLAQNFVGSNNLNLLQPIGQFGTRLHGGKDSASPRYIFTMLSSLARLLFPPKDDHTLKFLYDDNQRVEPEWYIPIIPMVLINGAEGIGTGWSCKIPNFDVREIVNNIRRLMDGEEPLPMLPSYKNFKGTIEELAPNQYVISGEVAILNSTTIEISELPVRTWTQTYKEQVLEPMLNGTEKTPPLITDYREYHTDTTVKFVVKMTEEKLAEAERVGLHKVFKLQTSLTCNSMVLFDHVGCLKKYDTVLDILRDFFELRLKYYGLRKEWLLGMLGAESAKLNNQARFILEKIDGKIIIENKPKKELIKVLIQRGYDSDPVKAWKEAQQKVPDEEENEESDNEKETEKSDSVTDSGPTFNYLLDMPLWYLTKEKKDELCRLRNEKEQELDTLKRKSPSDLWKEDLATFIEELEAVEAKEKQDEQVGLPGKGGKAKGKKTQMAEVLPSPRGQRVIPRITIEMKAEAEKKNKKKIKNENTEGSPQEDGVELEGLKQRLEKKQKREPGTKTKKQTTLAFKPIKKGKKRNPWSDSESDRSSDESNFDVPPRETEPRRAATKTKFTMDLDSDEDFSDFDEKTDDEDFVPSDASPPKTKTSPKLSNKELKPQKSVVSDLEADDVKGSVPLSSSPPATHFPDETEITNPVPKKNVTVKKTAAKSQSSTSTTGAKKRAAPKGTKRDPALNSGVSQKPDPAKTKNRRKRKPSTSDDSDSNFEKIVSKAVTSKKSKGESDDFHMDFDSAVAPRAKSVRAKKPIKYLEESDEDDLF

By pIC50 is commonly meant the negative decadic logarithm of the IC50, by convention in mol/L. For `COc1ccc(-c2ccc3cccc4c3c2C(=O)N(CCN(C)C)C4=O)cc1`, the pIC50 in the experiment on SK-BR-3 and in the experiment on MCF7 was < 4.52 each time. Further, the inhibition result in [1] and in [2] was “inactive” each time. In addition, the “growth inhibition (GI)” value in the experiment on Saccharomyces cerevisiae [3] is “inactive”.

For `CN(C)CCN1C(=O)c2cccc3cc(-c4cccc(O)c4)cc(c23)C1=O`, the pIC50 was 5.36 in the experiment on SK-BR-3 and 5.15 in the experiment on HEL. Also, the inhibition result in [4] and in experiment [2] was “Active” each time. Further, the “growth inhibition (GI)” value in the experiment with Saccharomyces cerevisiae [3] was “Active”.

With `COc1ccccc1-c1ccc2cccc3c2c1C(=O)N(CCN(C)C)C3=O`, the pIC50 in the experiment with SK-BR-3 and in the experiment on MCF7 was 4.62 in each case. Besides, the inhibition entry in experiment [1] and in [2] was “inactive” each time.

On to `COc1ccccc1-c1ccc2c3c(cccc13)C(=O)N(CCN(C)C)C2=O`, for which the negative-log IC50 (pIC50) in the experiment with SK-BR-3 and in the experiment with MCF7 was < 4.52 in each case. Also, the inhibition entry in experiment [1] and in experiment [2] was “inactive” in each case. In addition, the “growth inhibition (GI)” value in the experiment with Saccharomyces cerevisiae [3] was “inactive”.

Turning to `COc1cccc(-c2ccc3cccc4c3c2C(=O)N(CCN(C)C)C4=O)c1`, the negative logarithm of the IC50 (pIC50) in the experiment with SK-BR-3 and in the experiment on MCF7 was < 4.52 in each case.

`COc1ccccc1-c1cc2c3c(cccc3c1)C(=O)N(CCN(C)C)C2=O`: the pIC50 with SK-BR-3 is 4.92; in the experiment with MCF7, 4.59. The inhibition entry in [1] is “inactive”. Also, in [2], the inhibition entry is “Active”.

Take `CN(C)CCN1C(=O)c2cccc3cc(-c4cccc([N+](=O)[O-])c4)cc(c23)C1=O`: the “growth inhibition (GI)” value in the experiment on Saccharomyces cerevisiae [5] was “Active”. Further, the pIC50 in the experiment on SK-BR-3 was 5.92; in the experiment on HEL, 6.22. Moreover, the result with Saccharomyces cerevisiae [6] and in the experiment on Saccharomyces cerevisiae [8] was Active. The inhibition result in experiment [7] and in experiment [4] was “Active” in each case.

For `COc1cccc(-c2cc3c4c(cccc4c2)C(=O)N(CCN(C)C)C3=O)c1`, the “growth inhibition (GI)” value with Saccharomyces cerevisiae [5] is “Active”. Moreover, the pIC50 was 6.52 in the experiment on SK-BR-3, 6.30 in the experiment with MCF7 and 5.57 in the experiment with HEL. For the same compound, the result with Saccharomyces cerevisiae [6] and in the experiment on Saccharomyces cerevisiae [8] was Active. The inhibition entry in experiment [9], in [10], in [4] and in [11] was “Active” in each case. Moreover, the inhibition result in experiment [1] is “inactive”.

For the compound `COc1ccc(-c2ccc3c4c(cccc24)C(=O)N(CCN(C)C)C3=O)cc1`, the values for the negative-log IC50 (pIC50) in the experiment on SK-BR-3 and in the experiment with MCF7 were 4.56 and < 4.52, respectively. The inhibition entry in experiment [9] and in [10] was “Active” throughout. The inhibition result in experiment [1] is “inactive”.

As for `CN(C)CCN1C(=O)c2cccc3cc(N)cc(c23)C1=O` [AMONAFIDE], in the experiment on Saccharomyces cerevisiae [5], the “growth inhibition (GI)” value was “inactive”. Further, the pIC50 with SK-BR-3 is 5.13; in the experiment with HEL it was 5.47. The inhibition entry in experiment [9] and in experiment [4] was “Active” in each case. In addition, the “growth inhibition (GI)” value in the experiment with Saccharomyces cerevisiae [3] is “Active”.

Turning to `COc1cccc(-c2ccc3c4c(cccc24)C(=O)N(CCN(C)C)C3=O)c1`, the pIC50 in the experiment with SK-BR-3 and with MCF7 was < 4.52 each time. The inhibition entry in [10] and in experiment [2] was “Active” each time. For the same compound, the inhibition result in experiment [1] was “inactive”.

As to `CN(C)CCN1C(=O)c2cccc3cc(-c4cccc(N)c4)cc(c23)C1=O`, the pIC50 with SK-BR-3 was 4.85; with HEL, 4.87. In experiment [4], the inhibition result was “Active”. Also, the inhibition result in experiment [2] was “inactive”. Also, in the experiment on Saccharomyces cerevisiae [3], the “growth inhibition (GI)” value is “Active”.

`CN(C)CCN1C(=O)c2cccc3cc(-c4cccc(C(F)(F)F)c4)cc(c23)C1=O`: the “growth inhibition (GI)” value with Saccharomyces cerevisiae [5] is “Active”. Further, the negative logarithm of the IC50 (pIC50) in the experiment on SK-BR-3 was 5.92; in the experiment on HEL, 5.80. Besides, the result with Saccharomyces cerevisiae [6] and with Saccharomyces cerevisiae [8] was Active. Also, the inhibition result in experiment [9] and in [4] was “Active” throughout.

For the compound `COc1ccc(-c2cc3c4c(cccc4c2)C(=O)N(CCN(C)C)C3=O)cc1`, the pIC50 was 5.82 with SK-BR-3 and 5.12 in the experiment on MCF7. Besides, in experiment [1], the inhibition entry was “inactive”. Moreover, the inhibition entry in experiment [2] was “Active”. Further, in the experiment on Saccharomyces cerevisiae [3], the “growth inhibition (GI)” value is “Active”.

On to `CN(C)CCN1C(=O)c2cccc3cc(-c4ccccc4)cc(c23)C1=O`, for which the “growth inhibition (GI)” value in the experiment on Saccharomyces cerevisiae [5] is “Active”. For the same compound, the results for the pIC50 in the experiment with SK-BR-3 and in the experiment with HEL were 6.10 and 5.22, respectively. The result in the experiment on Saccharomyces cerevisiae [6] and in the experiment with Saccharomyces cerevisiae [8] was Active. Moreover, the inhibition result in experiment [7] and in [4] was “Active” each time.

These data come from ChEMBL document CHEMBL2439982, “Synthesis and study of antiproliferative, antitopoisomerase II, DNA-intercalating and DNA-damaging activities of arylnaphthalimides” (Bioorg Med Chem, 2013).
